ChEMBL document CHEMBL1275595, “Antimicrobial activity of a halocidin-derived peptide resistant to attacks by proteases” (2010)
Values after ≈ are worked out from the molar mass of the structure shown. Active and inactive are the calls of the source. The rule behind the calls is not given here. Bridge positions count the residues as written; N and C are the ends. Peptide text beside a SMILES is read from it. I, II: the chains in the order shown.

Columns and labels:
Pseudomonas aeruginosa = experiment: Antimicrobial activity against multidrug-resistant Pseudomonas aeruginosa CCARM 2161 after 18 hrs by broth dilution method; format: functional; conditions: CCARM 2161, 18 h
Summary of the method: (§1)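 Broth dilution per CLSI. Bacteria were grown overnight to stationary phase in Mueller-Hinton broth and diluted in fresh MHB to 2 × 10^5 CFU/ml. Stocks at 640 μg/ml in 0.01% acetic acid were 2-fold serially diluted to 10 μg/ml, and 11 μl was added to 100 μl of bacteria. After 18 h at 37°C, MIC was the lowest concentration with no visible turbidity. Run in triplicate.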

Salmonella enterica = experiment: Antimicrobial activity against Salmonella enterica KCTC 2930 after 18 hrs by broth dilution method; format: functional; conditions: KCTC 2930, 18 h
Summary of the method: (§2)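 Broth microdilution following CLSI recommendations. Bacteria were grown overnight to stationary phase in Mueller-Hinton broth, then diluted in fresh MHB to 2 × 10^5 CFU/ml. Peptide or antibiotic stocks of 640 μg/ml in 0.01% acetic acid were serially 2-fold diluted to 10 μg/ml, and each was added to the bacterial suspension at 11 μl per 100 μl. Plates were incubated 18 h at 37°C. MIC was taken as the lowest concentration giving no visible turbidity, in triplicate.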

Staphylococcus aureus [1] = experiment: Antimicrobial activity against methicillin-resistant Staphylococcus aureus CCARM 3696 by radial diffusion assay incubated with matrix metalloprotease 7 for 1 hr; format: functional, organism-based
Staphylococcus aureus [2] = experiment: Antimicrobial activity against methicillin-resistant Staphylococcus aureus CCARM 3696 by radial diffusion assay incubated with chymotrypsin for 1 hr; format: functional, organism-based
Bacillus subtilis = experiment: Antimicrobial activity against Bacillus subtilis KCTC 2213 after 18 hrs by broth dilution method; format: functional; conditions: KCTC 2213, 18 h; summary of the method: as §2
Listeria monocytogenes = experiment: Antimicrobial activity against Listeria monocytogenes KCTC 19111 after 18 hrs by broth dilution method; format: functional; conditions: KCTC 19111, 18 h; summary of the method: as §2
Staphylococcus aureus [3] = experiment: Antimicrobial activity against methicillin-resistant Staphylococcus aureus CCARM 3696 by radial diffusion assay incubated with chymotrypsin; format: functional, organism-based
Citrobacter freundii = experiment: Antimicrobial activity against Citrobacter freundii KCTC 2359 after 18 hrs by broth dilution method; format: functional; conditions: KCTC 2359, 18 h; summary of the method: as §2
Enterococcus faecium = experiment: Antimicrobial activity against vancomycin-resistant Enterococcus faecium CCARM 5028 after 18 hrs by broth dilution method; format: functional; conditions: CCARM 5028, 18 h; summary of the method: as §1
Escherichia coli = experiment: Antimicrobial activity against Escherichia coli KCTC 1039 after 18 hrs by broth dilution method; format: functional; conditions: KCTC 1039, 18 h; summary of the method: as §2
Staphylococcus aureus [4] = experiment: Antimicrobial activity against methicillin-resistant Staphylococcus aureus CCARM 3696 by radial diffusion assay incubated with human wound fluid for 1 hr; format: functional, organism-based
Staphylococcus aureus [5] = experiment: Antimicrobial activity against methicillin-resistant Staphylococcus aureus CCARM 3696 after 18 hrs by broth dilution method; format: functional; conditions: CCARM 3696, 18 h; summary of the method: as §1
Staphylococcus aureus [6] = experiment: Antimicrobial activity against methicillin-resistant Staphylococcus aureus CCARM 3696 by radial diffusion assay incubated with human wound fluid for 4 hrs; format: functional, organism-based
Staphylococcus aureus [7] = experiment: Antimicrobial activity against methicillin-resistant Staphylococcus aureus CCARM 3696 by radial diffusion assay incubated with Pseudomonas aeruginosa Culture supernatant for 1 hr; format: functional, organism-based
Klebsiella oxytoca = experiment: Antimicrobial activity against Klebsiella oxytoca KCTC 1686 after 18 hrs by broth dilution method; format: functional; conditions: KCTC 1686, 18 h; summary of the method: as §2
Staphylococcus aureus [8] = experiment: Antimicrobial activity against methicillin-resistant Staphylococcus aureus CCARM 3696 by radial diffusion assay incubated with Staphylococcus aureus Culture supernatant for 1 hr; format: functional, organism-based
Micrococcus luteus = experiment: Antimicrobial activity against Micrococcus luteus KCTC 9341 after 18 hrs by broth dilution method; format: functional; conditions: KCTC 9341, 18 h; summary of the method: as §2
Staphylococcus aureus [9] = experiment: Antimicrobial activity against methicillin-resistant Staphylococcus aureus CCARM 3696 by colony count assay incubated with trypsin for 20 mins; format: functional, organism-based
Summary of the method: (§3)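 Peptide (20 μg) was incubated at 37°C with 50 nM trypsin in 100 μl of 10 mM sodium phosphate, then heated 10 min at 80°C and cooled. MRSA (100 μl, 2 × 10^7 CFU/ml) was added for 5 min. Aliquots were plated on TSA (1.5% agarose, 3% TSB in NaP) and counted after overnight growth at 37°C. Read-out was CFU/ml; repeated three times on different days.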

Staphylococcus aureus [10] = experiment: Antimicrobial activity against methicillin-resistant Staphylococcus aureus CCARM 3696 by colony count assay incubated with trypsin for 10 mins; format: functional, organism-based; summary of the method: as §3
Staphylococcus aureus [11] = experiment: Antimicrobial activity against methicillin-resistant Staphylococcus aureus CCARM 3696 by radial diffusion assay incubated with matrix metalloprotease 7 for 5 mins; format: functional, organism-based
Staphylococcus aureus [12] = experiment: Antimicrobial activity against methicillin-resistant Staphylococcus aureus CCARM 3696 by colony count assay incubated with trypsin for 1 hr; format: functional, organism-based; summary of the method: as §3

SMILES	MIC (Pseudomonas aeruginosa) [µg/mL]	MIC (Salmonella enterica) [µg/mL]	MIC (Bacillus subtilis) [µg/mL]	MIC (Listeria monocytogenes) [µg/mL]	MIC (Citrobacter freundii) [µg/mL]	MIC (Enterococcus faecium) [µg/mL]	MIC (Escherichia coli) [µg/mL]	MIC (Staphylococcus aureus [5]) [µg/mL]	Activity (Staphylococcus aureus [7])	MIC (Klebsiella oxytoca) [µg/mL]	Activity (Staphylococcus aureus [8])	MIC (Micrococcus luteus) [µg/mL]	other results
CC(C)C[C@H](NC(=O)CNC(=O)[C@H](Cc1cnc[nH]1)NC(=O)[C@H](Cc1cnc[nH]1)NC(=O)[C@H](CC(C)C)NC(=O)[C@H](CC(C)C)NC(=O)[C@H](C)NC(=O)[C@H](CC(N)=O)NC(=O)[C@H](CC(C)C)NC(=O)[C@H](Cc1c[nH]c2ccccc12)NC(=O)[C@@H](N)CCCCN)C(=O)N[C@@H](CC(N)=O)C(=O)N[C@@H](CSSC[C@H](NC(=O)[C@H](CC(N)=O)NC(=O)[C@H](CC(C)C)NC(=O)CNC(=O)[C@H](Cc1cnc[nH]1)NC(=O)[C@H](Cc1cnc[nH]1)NC(=O)[C@H](CC(C)C)NC(=O)[C@H](CC(C)C)NC(=O)[C@H](C)NC(=O)[C@H](CC(N)=O)NC(=O)[C@H](CC(C)C)NC(=O)[C@H](Cc1c[nH]c2ccccc12)NC(=O)[C@@H](N)CCCCN)C(=O)N[C@@H](C)C(=O)N[C@@H](CCCCN)C(=O)NCC(=O)N[C@H](C(=O)N[C@@H](CC(C)C)C(=O)N[C@@H](C)C(N)=O)C(C)C)C(=O)N[C@@H](C)C(=O)N[C@@H](CCCCN)C(=O)NCC(=O)N[C@H](C(=O)N[C@@H](CC(C)C)C(=O)N[C@@H](C)C(N)=O)C(C)C (I: H-KWLNALLHHGLNCAKGVLA-NH2 / II: H-KWLNALLHHGLNCAKGVLA-NH2; disulfide I:13-II:13)	4 (≈ 0.973 µM)	4 (≈ 0.973 µM)	2 (≈ 0.486 µM)	4 (≈ 0.973 µM)	4 (≈ 0.973 µM)	2 (≈ 0.486 µM)	4 (≈ 0.973 µM)	4 (≈ 0.973 µM)	Active	4 (≈ 0.973 µM)	Active	4 (≈ 0.973 µM)	Activity (Staphylococcus aureus [1]): Active; Activity (Staphylococcus aureus [2]): Active; Activity (Staphylococcus aureus [3]): Active; Activity (Staphylococcus aureus [4]): Active; Activity (Staphylococcus aureus [6]): Active
CC[C@H](C)[C@H](NC(=O)CN)C(=O)NCC(=O)N[C@@H](CCCCN)C(=O)N[C@@H](Cc1ccccc1)C(=O)N[C@@H](CC(C)C)C(=O)N[C@@H](CCCCN)C(=O)N[C@@H](CCCCN)C(=O)N[C@@H](C)C(=O)N[C@@H](CCCCN)C(=O)N[C@@H](CCCCN)C(=O)N[C@@H](Cc1ccccc1)C(=O)NCC(=O)N[C@@H](CCCCN)C(=O)N[C@@H](C)C(=O)N[C@@H](Cc1ccccc1)C(=O)N[C@H](C(=O)N[C@@H](CCCCN)C(=O)N[C@H](C(=O)N[C@@H](CC(C)C)C(=O)N[C@@H](CCCCN)C(=O)N[C@@H](CCCCN)C(N)=O)[C@@H](C)CC)C(C)C [PEXIGANAN] (H-GIGKFLKKAKKFGKAFVKILKK-NH2)	8 (≈ 3.23 µM)	8 (≈ 3.23 µM)	4 (≈ 1.61 µM)	16 (≈ 6.46 µM)	8 (≈ 3.23 µM)	8 (≈ 3.23 µM)	4 (≈ 1.61 µM)	16 (≈ 6.46 µM)	inactive	8 (≈ 3.23 µM)	inactive	8 (≈ 3.23 µM)	Activity (Staphylococcus aureus [9]): inactive; Activity (Staphylococcus aureus [10]): inactive; Activity (Staphylococcus aureus [11]): inactive; Activity (Staphylococcus aureus [12]): Active
